# Source: PubChem (several laboratories)
# Most compounds without a hit are left out; they make up all but 2.5% or so of the library.
# UCH37 inh – inhibitors of human UCH37 deubiquitinase, primary screen, biochemical, Ub-AMC cleavage, fluorescence; Ubiquitin carboxyl-terminal hydrolase isozyme L5 (Homo sapiens), Q9Y5K5; inhibition, % (test concentration not listed); 0.33% of 330,000 active; purified proteasome/UCH37; AID 588478, 2011;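 active = mean inhibition over replicate wells above about 20%, limit read from the data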;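 note: 0% = compound-free wells with enzyme and 100% = wells lacking proteasome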
# Target sequence (Q9Y5K5 whole entry, looked up): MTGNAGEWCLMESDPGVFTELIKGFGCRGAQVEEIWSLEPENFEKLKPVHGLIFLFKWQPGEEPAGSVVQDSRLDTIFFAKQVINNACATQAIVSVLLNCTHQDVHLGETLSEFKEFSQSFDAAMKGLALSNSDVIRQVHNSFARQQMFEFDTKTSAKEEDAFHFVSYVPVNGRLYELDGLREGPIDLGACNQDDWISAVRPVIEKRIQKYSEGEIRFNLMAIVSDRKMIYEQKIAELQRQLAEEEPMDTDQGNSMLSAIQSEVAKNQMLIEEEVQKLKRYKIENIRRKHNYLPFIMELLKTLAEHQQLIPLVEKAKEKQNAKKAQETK
#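 Material: Human UCH37 enzyme supplied as purified proteasome complex | Schedule: 30 min preincubation with enzyme, 25 min cleavage at room temperature | Detection: AMC fluorescence 355/460 nm | Measure: % inhibition of Ub-AMC cleavage fluorescence | Controls: Wells without proteasome as full block, compound-free enzyme plus substrate as uninhibited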
# Rce1 inhib – yeast Rce1p protease inhibitors, primary screen, biochemical, fluorescence, cell-free homogeneous. 0.27% of 290,000 active. yeast membranes, quenched prenylated peptide cleavage fluorescence. AID 2563, 2010. calls only;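 active = fall in fluorescence gain of 50% or more versus controls, with final raw signal at or below 3038400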;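 note: plate controls were neutral control wells for no effect and wells lacking membranes for full effect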
# MEKK3 PB1 HTS – modulators of MEKK3-MEK5 PB1 binding, primary screen, biochemical, wildtype MEKK3, multiplex bead flow cytometry, Alexa488-MEK5 | bead-based flow cytometry, Alexa488-MEK5 binding to MEKK3; actives lie on both sides; 0 = blocked by unlabeled MEK5, 100 = vehicle | binding response (% of control), % at 10 µM | 1.4% of 290,000 active | AID 1529, 2009;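 active = binding response more than 3 SD above or below the average of its plate-row segment, actives on both sides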;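 note: Alexa488 bead fluorescence after subtracting the streptavidin-only scavenger bead signal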
# MEKK2mut PB1 HTS – MEK5 binding signal on mutant MEKK2 PB1, primary screen, biochemical, multiplex bead flow cytometry, Alexa488-MEK5; Alexa488-MEK5 binding to MEKK2 mutant; percent response, % at 10 µM; 0.35% of 290,000 active; in the data active = percent response above about 24%, passing the limit was not always enough
# T cell HTS – modulators of CD8 T cell-vesicle binding, primary screen, mouse 2C CD8+ T cells, flow cytometry | 2C CD8+ T cell-vesicle binding; active compounds read low | response (vesicle binding), % at 7 µM | 0.068% of 330,000 active | AID 2052, 2009;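 active = response, share of CD8 T cells binding vesicles, and their 90th percentile fluorescence all below set limits, cut at about 80% in these data, passing the limit was not always enough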;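 note: values below 100% mean blocked vesicle binding to the CD8+ T cells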
#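 material = purified 2C TCR transgenic mouse naive CD8+ T cells | controls = Unloaded micro-vesicles (low), QL9 vesicles with 0.7% DMSO (high) | detection = cytometric PE anti-B7-1 and Alexa647 anti-CD8 signals after 1% paraformaldehyde fixation | incubation = binding step 1.5 h, 37 °C, antibody labelling 20 min, ice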
# MEKK2wt PB1 HTS – modulators of MEK5 binding to wildtype MEKK2, primary screen, biochemical, multiplex bead flow cytometry, Alexa488-MEK5; Mitogen-activated protein kinase kinase kinase 2 (Homo sapiens), Q9Y2U5; Alexa488-MEK5 binding to MEKK2 WT; actives lie on both sides; binding response (% of control), % at 10 µM; 1.1% of 290,000 active; AID 1531, 2009; in the data active = binding response below about 67% or above about 130%
# MEKK2wt confirm – modulators of MEK5 binding to wildtype MEKK2, confirmation, biochemical, single concentration, multiplex bead flow cytometry; shares compounds with MEKK3 PB1 HTS; Alexa488-MEK5 binding to MEKK2 WT; actives lie on both sides; binding response (% of control), % at 10 µM; 2.4% of 5,900 active; AID 1892, 2009; in the data active = binding response below about 16% or above about 210%; inactive = in between
# MEKK2mut confirm – mutant MEKK2 PB1-MEK5 binding signal retest – biochemical, single concentration, multiplex bead flow cytometry, confirmation; percent response, % at 10 µM; 2% of 5,900 active; AID 1893, 2009; Alexa488-MEK5 binding to MEKK2 mutant; shares compounds with MEKK3 PB1 HTS; in the data active = percent response mostly above about 71%, no sharp cut-off; inactive = mostly below about 38%;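 note: higher means compound restores mutant binding toward wildtype level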
# MEKK3 confirm – MEKK3 wild-type PB1 binding to MEK5, inhibitors, confirmation, biochemical, bead multiplex flow cytometry, single concentration, wildtype. Alexa488-MEK5 binding to MEKK3; active compounds read low. AID 1894, 2009. binding response (% of control), % at 10 µM. 1.8% of 5,900 active. shares compounds with MEKK3 PB1 HTS;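 active = binding response below 72% of control, or above a set upper limit, though filed actives all read lower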;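 note: 100% = DMSO only wells and 0% = binding blocked by excess unlabeled MEK5; lower values mean stronger disruption of MEK5 binding to MEKK3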
# * hit, by the source's call; i = inactive; · = no result given; [ ] = dose if it differs, or a comment.
SMILES,UCH37 inh,Rce1 inhib,MEKK3 PB1 HTS,MEKK2mut PB1 HTS,T cell HTS,MEKK2wt PB1 HTS,MEKK2wt confirm,MEKK2mut confirm,MEKK3 confirm
COc1ccc(OCc2cccc(C(=O)Nc3ccc(CN4CCCCC4)cc3)c2)cc1,2,i,100,0,403,112,·,·,·
Cn1c(Cn2c(C(F)(F)F)nc3ccccc32)nc2ccccc21,4,i,109,24*,223,110,102,5,103
CC(=NNC(=O)Cn1nnc2ccccc21)c1ccco1,0,·,·,·,·,·,·,·,·
COc1cccc(C2C(C(=O)c3cc4cccc(OC)c4o3)=C(O)C(=O)N2c2cc(C)on2)c1OC (stereo not given),7,i,99,1,177,94,·,·,·
CS(=O)(=O)Oc1ccc(C=NNC(=O)c2ccncc2)cc1,0,·,·,·,·,·,·,·,·
COc1cc2nc(/C=C/c3ccc(N(C)C)cc3)sc2cc1SC,-12,·,89,32,458,33*[inhibitor],86,-13,93
COc1ccccc1N1CCN(N=Cc2ccc(O)cc2O)CC1,6,·,·,·,·,·,·,·,·
COc1ccc(CC(=O)N2N=C(C)CC2(O)c2cccnc2)cc1 (stereo not given),4,i,99,-1,211,95,·,·,·
CC(C)CNc1nc(N)c([N+](=O)[O-])c(NCC2CCCO2)n1 (stereo not given),7,i,95,-3,785,94,·,·,·
Cc1cc2ccccc2n1CCNC(=O)c1cccs1,1,i,34*[inhibitor],-36,0,9.0*[inhibitor],26,-27,70*
Cn1c(O)c(C2=c3ccccc3=NC2=O)[nH]c1=S,·,i,75*[inhibitor],-1,129,96,96,9,97
N/C(=N\OC(=O)C(c1ccccc1)c1ccccc1)c1ccccn1,3,·,2.0*[inhibitor],1,153,2.0*[inhibitor],97,-7,99
NC(=O)NC(=O)CC1S/C(=N/N=Cc2ccccc2)NC1=O (stereo not given),7,·,·,·,·,·,·,·,·
Cc1ccc(-c2c[n+](CC(=O)Nc3nc(-c4ccc(F)cc4)cs3)c3n2CCC3)cc1,8,i,109,76*,264,226*,199,76*,115
NC(=NOC(=O)Cc1ccc(-c2ccccc2)cc1)c1cccc([N+](=O)[O-])c1,2,·,·,·,·,·,·,·,·
O=C(CCCC(=O)N(CC(=O)NC1CCCC1)C1CCCC1)Nc1ccccn1,6,i,72*[inhibitor],-12,240,87,-1.0*[inhibitor],-3,98
NC(N)=NN=Cc1ccc(Br)cc1,4,·,·,·,·,·,·,·,·
CC1CCCN(CCOc2ccc(Br)cc2)C1 (stereo not given),0,i,198*,0,128,112,91,-12,87
COc1cccc(C=NNC(=O)c2[nH]nc3c2CCc2ccccc2-3)c1O,3,·,·,·,·,·,·,·,·
CCOC(=O)c1ccc(NS(=O)(=O)c2c(C)n[nH]c2C)cc1,3,·,·,·,237,·,·,·,·
